Experiment [1] addresses T1, Falcipain 2 (Plasmodium falciparum, UniProt Q9N6S8).
T1 sequence (Q9N6S8 whole entry): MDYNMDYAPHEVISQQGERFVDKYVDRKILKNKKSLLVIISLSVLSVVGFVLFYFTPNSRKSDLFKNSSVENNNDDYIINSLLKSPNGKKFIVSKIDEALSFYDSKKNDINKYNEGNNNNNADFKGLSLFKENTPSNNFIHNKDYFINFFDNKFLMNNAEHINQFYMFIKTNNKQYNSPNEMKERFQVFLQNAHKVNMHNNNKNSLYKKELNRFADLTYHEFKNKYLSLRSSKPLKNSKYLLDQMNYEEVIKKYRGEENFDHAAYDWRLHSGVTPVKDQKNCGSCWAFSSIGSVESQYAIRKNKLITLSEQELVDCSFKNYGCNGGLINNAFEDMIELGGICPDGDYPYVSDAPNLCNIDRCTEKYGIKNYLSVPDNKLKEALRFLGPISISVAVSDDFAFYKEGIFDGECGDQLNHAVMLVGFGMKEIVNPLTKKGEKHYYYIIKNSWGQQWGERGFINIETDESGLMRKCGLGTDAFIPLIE
The experiment can be described thus: Inhibition of falcipain activity. Type of experiment: functional. Put shortly: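 Soluble parasite extract containing falcipain (30 nM) preincubated 30 min at room temperature with compound (100× DMSO stocks) and 10 mM DTT in 0.1 M sodium acetate, pH 5.5. Z-Phe-Arg-AMC then added to 50 μM final. Fluorescence (ex 380, em 460 nm) followed continuously for 30 min. Rates compared with DMSO controls. Multiple concentrations tested in duplicate or triplicate; IC50 extrapolated from % control activity curves.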

For experiment [2], the system named is Hemozoin. Description: Inhibition of hemoglobin degradation as percentage of organisms with dark swollen food vacuoles; 10-50%. Type of experiment: functional. Also noted: scale not given: the % may be the effect or the level left. Particulars: Plasmodium falciparum.
Experiment [3] has as its system Plasmodium falciparum. The experiment can be described thus: Inhibition of parasitaemia in ring-form development assay. It is filed as functional, organism-based. Put shortly: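 Ring-stage Itg2 cultures (2 mL) incubated with compound from 100× DMSO stocks. Medium changed at 24 h with inhibitor maintained. At 48 h, new ring forms per 1000 erythrocytes counted on Giemsa-stained smears and compared with 1% DMSO controls.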

Experiment [4] relates to Plasmodium falciparum. The experiment can be described thus: Inhibition of parasitaemia in [3H]hypoxanthine incorporation assay. Type of experiment: functional, organism-based. The procedure, abridged: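 Ring-stage P. falciparum Itg2 cultures (300 μL) given compound from 100× DMSO stocks for 24 h. [3H]hypoxanthine then added (0.0144 μg, 1.2 μCi per well) for a further 18 h. Cells harvested onto glass-fiber filters and counted by scintillation. Uptake compared with 1% DMSO controls; IC50 extrapolated from % control curves.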

The test system of experiment [5] is MDCK. The experiment can be described thus: Compound was tested for inhibition of MDCK cell metabolism using MTT assay method. Type of experiment: functional, cell-based. Particulars: Canis lupus familiaris. The procedure, abridged:
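MDCK cells cultured overnight in phenol red-free RPMI with 1–100 μM compound (100× DMSO stocks); medium then replaced with MTT (1 mg/mL) for 2 h. Supernatant removed, ethanol added, absorbance read at 560 nm. Compared with cells given 1% DMSO overnight.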
On the technique in general: Formazan colour is commonly taken as a measure of viable cells.

Experiment [6] deals with Hemozoin. The experiment can be described thus: Inhibition of hemoglobin degradation as percentage of organisms with dark swollen food vacuoles; 50-90%. Type of experiment: functional. Also on record: scale not given: the % may be the effect or the level left. Particulars: Plasmodium falciparum.
For experiment [7], the system named is Hemozoin. The experiment can be described thus: Inhibition of hemoglobin degradation as percentage of organisms with dark swollen food vacuoles. Also noted: scale not given: the % may be the effect or the level left. Particulars: Plasmodium falciparum. It is filed as functional.
For experiment [8], the system named is Hemozoin. Description: Inhibition of hemoglobin degradation as percentage of organisms with dark swollen food vacuoles; 0-10%. It is filed as functional. Also on record: scale not given: the % may be the effect or the level left. The settings on record: Plasmodium falciparum.

A value given as a limit tells only on which side of the number the result lay.

A word on the IC50: it is the point on the concentration scale where inhibition reaches its midpoint.

For the molecule `OC1=C2Sc3cc(F)ccc3N=C2CC(c2ccc(Cl)cc2Cl)C1` (stereo not drawn), the IC50 in experiment [1] amounted to 10 µM.

In experiment [1], `COc1cccc(C2CC3=Nc4ccc(Cl)cc4SC3=C(O)C2)c1OC` (stereo not drawn) came in with an IC50 of 10 µM.

Consider `COc1ccc(C2CC3=Nc4ccc(F)cc4S(=O)(=O)C3=C(O)C2)cc1OC` (stereo not drawn), for which the Activity in experiment [2] was determined as 50%. In addition, the IC50 in experiment [3] was determined as 1 µM; in experiment [1], 5 µM; in experiment [4], 3 µM.

For `O=S1(=O)C2=C(O)CC(c3ccc(Cl)cc3)CC2=Nc2ccc(Cl)cc21` (stereo not drawn), in experiment [2], the Activity turned out to be 50%. Besides, the IC50 in experiment [3] was found to be 4 µM; in experiment [1], 4 µM; in experiment [4] it was 8 µM.

Turning to `OC1=C2Sc3cc(Cl)ccc3N=C2CC(c2ccc(Cl)cc2Cl)C1` (stereo not drawn), the IC50 in experiment [1] amounted to 10 µM.

In experiment [1], `CC1(C)CC2=Nc3ccc(Cl)cc3SC2=C(O)C1` gave an IC50 of 30 µM.

`COc1ccc(C2CC3=Nc4ccc(Cl)cc4S(=O)(=O)C3=C(O)C2)cc1` (stereo not drawn) showed an IC50 in experiment [1] of 30 µM.

Take `OC1=C2Sc3cc(Cl)ccc3N=C2CC(c2ccccc2)C1` (stereo not drawn): the IC50 in experiment [1] is 10 µM.

`O=S1(=O)C2=C(O)CC(c3ccc(Cl)cc3Cl)CC2=Nc2ccc(Cl)cc21` (stereo not drawn) returned an IC50 in experiment [1] of 30 µM.

For the molecule `COc1ccc(C2CC3=Nc4ccc(F)cc4SC3=C(O)C2)cc1OC` (stereo not drawn), the IC50 in experiment [1] was determined as 20 µM.

In the case of `COc1cccc(C2CC3=Nc4ccc(Cl)cc4SC3=C(O)C2)c1` (stereo not drawn), it took 20 µM to reach half-maximal inhibition in experiment [1] (IC50).

The molecule `COc1ccc(C2CC3=Nc4ccc(Cl)cc4SC3=C(O)C2)cc1` (stereo not drawn) came in with a concentration for half-maximal inhibition (IC50) in experiment [1] of 10 µM.

For the molecule `COc1ccc(C2CC3=Nc4ccc(Cl)cc4SC3=C(O)C2)cc1OC` (stereo not drawn), in experiment [1], the IC50 came to 30 µM.

As to `COc1cccc(C2CC3=Nc4ccc(F)cc4SC3=C(O)C2)c1OC` (stereo not drawn), in experiment [1], the 50% inhibitory concentration (IC50) is 20 µM.

In the case of `OC1=C2Sc3cc(F)ccc3N=C2CC(c2ccc(Cl)cc2)C1` (stereo not drawn), the IC50 in experiment [5] is more than 100 µM; in experiment [3], 3 µM; in experiment [1], 5 µM; in experiment [4], 4 µM. Also, in experiment [6], the Activity stood at 90%.

Molecule `OC1=C2Sc3cc(Cl)ccc3N=C2CCC1` yielded a half-inhibitory concentration (IC50) in experiment [1] of 40 µM.

Take `COc1cccc(C2CC3=Nc4ccc(F)cc4S(=O)(=O)C3=C(O)C2)c1` (stereo not drawn): the concentration for half-maximal inhibition (IC50) in experiment [5] is more than 100 µM; in experiment [3], 3 µM; in experiment [1], 5 µM; in experiment [4], 3 µM. The molecule further came in with an Activity in experiment [6] of 90%.

`CC1(C)CC2=Nc3ccc(F)cc3SC2=C(O)C1` registered a 50% inhibitory concentration (IC50) in experiment [1] of 60 µM.

Regarding `CC1(C)CC2=Nc3ccc(Cl)cc3S(=O)(=O)C2=C(O)C1`, the IC50 in experiment [5] is more than 100 µM; in experiment [3], 20 µM; in experiment [1] it was 5 µM; in experiment [4], 60 µM. This molecule gave an Activity in experiment [7] of more than 90%.

Regarding `CC1(C)CC2=Nc3ccc(F)cc3S(=O)(=O)C2=C(O)C1`, the IC50 in experiment [5] was more than 100 µM; in experiment [3] it was 30 µM; in experiment [1] it was 5 µM; in experiment [4], 100 µM. Moreover, the Activity in experiment [7] was more than 90%.

Take `OC1=C2Sc3cc(F)ccc3N=C2CC(c2ccccc2)C1` (stereo not drawn): the IC50 in experiment [1] was found to be 20 µM.

For `COc1ccc(C2CC3=Nc4ccc(Cl)cc4S(=O)(=O)C3=C(O)C2)cc1OC` (stereo not drawn), in experiment [1], it took 50 µM to reach half-maximal inhibition (IC50).

`COc1cccc(C2CC3=Nc4ccc(Cl)cc4S(=O)(=O)C3=C(O)C2)c1OC` (stereo not drawn): the IC50 is more than 100 µM in experiment [5], 2 µM in experiment [3], 4 µM in experiment [1] and 2 µM in experiment [4]. Further, the Activity in experiment [7] is more than 90%.

On to `COc1cccc(C2CC3=Nc4ccc(F)cc4SC3=C(O)C2)c1` (stereo not drawn), for which the midpoint of inhibition in experiment [1], the IC50, lay at 20 µM.

Take `O=S1(=O)C2=C(O)CC(c3ccccc3)CC2=Nc2ccc(Cl)cc21` (stereo not drawn): the Activity in experiment [6] stood at 90%. Also, the IC50 in experiment [3] was determined as 5 µM; in experiment [1], 4 µM; in experiment [4] it was 5 µM.

Take `O=S1(=O)C2=C(O)CC(c3ccc(Cl)cc3)CC2=Nc2ccc(F)cc21` (stereo not drawn): the Activity in experiment [2] was determined as 50%. For the same molecule, the results for the 50% inhibitory concentration (IC50) in experiment [3], in experiment [1] and in experiment [4] were 6 µM, 5 µM and 4 µM, respectively.

On to `OC1=C2Sc3cc(Cl)ccc3N=C2CC(c2ccc(Cl)cc2)C1` (stereo not drawn), for which the half-maximal inhibitory concentration (IC50) in experiment [5] was 10 µM; in experiment [3], 3 µM; in experiment [1], 4 µM; in experiment [4], 6 µM. Besides, the Activity in experiment [8] is less than 10%.

The record behind these values is ChEMBL document CHEMBL1130327, “Synthesis and antimalarial effects of phenothiazine inhibitors of a Plasmodium falciparum cysteine protease” (J Med Chem, 1997).
